Where two headings read alike, the source gives them in different places.
Legend:
MCF-7 cells = experiment: MCF-7 cell proliferation assay; format: cell-based, human; conditions: for EC50: Homo sapiens, MCF7
Summary of the method: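 MCF-7 cells exposed to test compound or E2 at six concentrations from 10–12 to 10–7 M in EA-free medium. Proliferation read as MTT product absorbance at 570 nm. Three independent trials, each in triplicate. % RME2 = 100 × (OD test − OD VC)/(max OD E2 − OD VC). EC50 from curve fitting. EEF = EC50 of E2/EC50 of sample. One-way ANOVA with Dunnett's test versus E2 at each concentration.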

chicken embryo = experiment: Chicken embryonic assay; format: in vivo; conditions: egg injection, day 18
chicken fetal liver = experiment: TBARs level; format: in vivo; conditions: lower dose (0.05 mM: 45–50 μg/kg)
S. typhimurium TA100 = experiment: Ames test, strain TA100; format: cell-based, Salmonella typhimurium
S. typhimurium TA98 = experiment: Ames test, strain TA98; format: cell-based, Salmonella typhimurium
S. typhimurium TA102 = conditions: TA102 +S9, 5 μg/plate
[1] = higher dose (0.5 mM: 450–500 μg/kg; E2 0.1 mM: 91 μg/kg)
[2] = lower dose (0.05 mM: 45–50 μg/kg; E2 0.01 mM: 9.1 μg/kg)

Q: Which results are given for `O=c1cc(-c2ccc(O)c(O)c2)oc2cc(O)cc(O)c12` [luteolin]?
A: EEF (estradiol equivalent factor) (MCF-7 cells; EC50 of E2 divided by that of the test compound): 0.0012; EC50 (MCF-7 cells): 8.4 nM; max % RME2 (MCF-7 cells; highest % RME2 (relative maximum % E2) in test range 10^–12–10^–7 M): 26%; malformation rate (chicken embryo; [1]): 11.11%; number of dead chicken embryo (chicken embryo; [1]): 7; number of malformation chicken embryo (chicken embryo; [1]): 1; weights: embryo (chicken embryo; [1]): 20.70 ± 0.00 g; weights: heart (chicken embryo; [1]): 0.18 ± 0.05 g; weights: liver (chicken embryo; [1]): 0.49 ± 0.05 g; malformation rate (chicken embryo; [2]): 21.43%; mortality rate (chicken embryo; [2]): 12.5%; number of dead chicken embryo (chicken embryo; [2]): 2; number of malformation chicken embryo (chicken embryo; [2]): 3; weights: embryo (chicken embryo; [2]): 19.75 ± 0.75 g; weights: heart (chicken embryo; [2]): 0.19 ± 0.05 g; weights: liver (chicken embryo; [2]): 0.44 ± 0.05 g; TBARs value (chicken fetal liver): 142.56 nmol/g

Q: What does the source list for `[N-]=[N+]=[N-].[Na+]` [NaN3, reference compound]?
A: number of revertants/plate (M ± SD), positive control (S. typhimurium TA100; TA100 -S9, 1 μg/plate, control set of luteolin and apigenin): 860 ± 52 ^d^** revertants/plate; number of revertants/plate (M ± SD), positive control (S. typhimurium TA100; TA100 -S9, 1 μg/plate, control set of quercetin and genistein): 743 ± 28 ^d^** revertants/plate

Q: `O=[N+]([O-])c1ccc2c(c1)Cc1ccccc1-2` [2-NF, reference compound] was tested. Which “number of revertants/plate (M ± SD), positive control” value (“number of revertants/plate (M ± SD)” for short) (S. typhimurium TA98; TA98 -S9, 1 μg/plate, control set of luteolin and apigenin) did it give?
A: 723 ± 64 ^c^** revertants/plate

Q: And the “number of revertants/plate (M ± SD)” value (S. typhimurium TA98; TA98 -S9, 1 μg/plate, control set of quercetin and genistein)?
A: 634 ± 16 ^c^** revertants/plate

Q: Which “number of revertants/plate (M ± SD)” value (S. typhimurium TA98; TA98 +S9, 5 μg/plate, control set of luteolin and apigenin) does the source give for `Nc1ccc2cc3ccccc3cc2c1` [2-AA, reference compound] here?
A: 846 ± 47 ^e^** revertants/plate

Q: And the “number of revertants/plate (M ± SD)” value (S. typhimurium TA98; TA98 +S9, 5 μg/plate, control set of quercetin and genistein)?
A: 806 ± 25 ^e^** revertants/plate

Q: And the “number of revertants/plate (M ± SD)” value (S. typhimurium TA100; TA100 +S9, 5 μg/plate, control set of luteolin and apigenin)?
A: 941 ± 56 ^e^** revertants/plate

Q: And the “number of revertants/plate (M ± SD)” value (S. typhimurium TA100; TA100 +S9, 5 μg/plate, control set of quercetin and genistein)?
A: 845 ± 45 ^e^** revertants/plate

Q: And the “number of revertants/plate (M ± SD)” value (S. typhimurium TA102; control set of luteolin and apigenin)?
A: 997 ± 35 ^e^** revertants/plate

Q: What about the “number of revertants/plate (M ± SD)” value (S. typhimurium TA102; control set of quercetin and genistein) of the same compound?
A: 757 ± 35 ^e^** revertants/plate

Q: What does the source list for `C[C@]12CC[C@@H]3c4ccc(O)cc4CC[C@H]3[C@@H]1CC[C@@H]2O` [E2, 17β-estradiol, reference compound]?
A: EC50 (MCF-7 cells): 0.01 nM; LSI (liver somatic index) (chicken embryo; [1]): 2.06 ± 0.38%; REEW (ratio of embryo to egg weight) (chicken embryo; [1]): 0.38 ± 0.021; malformation rate (chicken embryo; [1]): 0.0%; mortality rate (chicken embryo; [1]): 33.3%; number of dead chicken embryo (chicken embryo; [1]): 6; number of malformation chicken embryo (chicken embryo; [1]): 0; weights: embryo (chicken embryo; [1]): 22.89 ± 0.87 g; weights: heart (chicken embryo; [1]): 0.18 ± 0.01 g; weights: liver (chicken embryo; [1]): 0.47 ± 0.07 g; LSI (liver somatic index) (chicken embryo; [2]): 2.18 ± 0.01%; REEW (ratio of embryo to egg weight) (chicken embryo; [2]): 0.39 ± 0.001; malformation rate (chicken embryo; [2]): 0.0%; mortality rate (chicken embryo; [2]): 31.8%; number of dead chicken embryo (chicken embryo; [2]): 7; number of malformation chicken embryo (chicken embryo; [2]): 0; weights: embryo (chicken embryo; [2]): 20.24 ± 3.53 g; weights: heart (chicken embryo; [2]): 0.18 ± 0.03 g; weights: liver (chicken embryo; [2]): 0.54 ± 0.01 g
